Calls of active or inactive are those of the source. The rule behind the calls is not given here.
Legend:
[1] = Cytotoxicity against human Ect1 cells assessed as reduction in cell viability in presence of 4 Gy irradiation by MTT assay; assay type: cell-based; conditions: light or radiation study
Outline: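 MTT viability assay in Ect1/E6E7 normal ectocervical epithelial cells, with the test agent alone (0 Gy) or combined with 4 Gy X-rays. IC50 values are in μM.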

[2] = target: T1, Dihydrofolate reductase (Homo sapiens) (UniProt P00374); assay: Inhibition of DHFR in human HeLa cells at 10 uM relative to control; assay type: cell-based
T1 sequence (whole entry): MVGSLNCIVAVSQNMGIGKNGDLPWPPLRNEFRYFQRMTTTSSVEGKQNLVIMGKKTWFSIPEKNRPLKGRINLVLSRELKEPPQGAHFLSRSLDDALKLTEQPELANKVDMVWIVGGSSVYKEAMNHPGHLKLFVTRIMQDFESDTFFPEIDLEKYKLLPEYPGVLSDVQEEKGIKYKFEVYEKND
Outline: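 HeLa cells treated with compound; DHFR activity assayed in cell lysates, inhibition expressed relative to untreated control.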

HeLa [3] = assay: Induction of cell cycle arrest in human HeLa cells assessed as accumulation at S phase at 1 uM after 48 hrs by propidium iodide staining based flow cytometric analysis (reference value: 41.6%); assay type: functional
HeLa [4] = assay: Induction of cell cycle arrest in human HeLa cells assessed as accumulation at G1 phase at 1 uM after 48 hrs in presence of 4 Gy X-ray radiation by propidium iodide staining based flow cytometric analysis (reference value: 28.6%); assay type: functional
HeLa [5] = assay: Induction of cell cycle arrest in human HeLa cells assessed as accumulation at S phase at 1 uM after 48 hrs in presence of 4 Gy X-ray radiation by propidium iodide staining based flow cytometric analysis (reference value: 31%); assay type: functional
HeLa [6] = assay: Induction of cell cycle arrest in human HeLa cells assessed as accumulation at G2/M phase at 1 uM after 48 hrs in presence of 4 Gy X-ray radiation by propidium iodide staining based flow cytometric analysis (reference value: 40.4%); assay type: functional
HeLa [7] = assay: Induction of mitochondrial dysfunction in human HeLa cells assessed as change in mitochondrial membrane potential at 1 uM incubated for 24 hrs by JC1 staining based flow cytometry (reference value: 1.3%); assay type: functional
Outline: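 Mitochondrial membrane potential was assessed by JC-1 flow cytometry in HeLa cells treated at 1 μM without or with 4 Gy X-rays. Green fluorescence gives the proportion of cells with lost ΔΨm.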

HeLa [8] = assay: Induction of reactive oxygen species generation in human HeLa cells incubated with DHE for 30 mins and measured up to 30 mins by fluorescence microscopic analysis; assay type: functional, cell-based
Outline: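 HeLa cells pretreated with compound, with or without 4 Gy X-rays, then incubated with dihydroethidium for 30 min; red superoxide-derived fluorescence imaged by fluorescence microscopy, with observation continued over a further 30 min.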

HeLa [9] = assay: Induction of ROS generation in human HeLa cells in presence of 4 Gy X-ray irradiation by DHE fluorescent dye based microplate reader analysis (reference value: 150%); assay type: functional
HeLa [10] = assay: Inhibition of cell migration in human HeLa cells assessed as reduction in spreading rate at 1 uM after 24 hrs in presence of 4 Gy X-ray irradiation by phase contrast microscopic analysis; assay type: functional, cell-based
Outline: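 Wound-healing scratch assay on HeLa monolayers, compound with or without 4 Gy X-rays; wound closure recorded by phase-contrast microscopy at set times; migrated cells counted manually; mean ± SD of three independent experiments.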

HeLa [11] = assay: Antimigratory activity in human HeLa cells assessed as inhibition of cell migration at 1 uM after 24 hrs by wound healing assay relative to control; assay type: functional; conditions: read-out: INH
Outline: (§1)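 Wound-healing scratch assay in HeLa cells. Cells were treated without or with 4 Gy X-rays, and wound closure was imaged by phase-contrast microscopy at the indicated times. Migrated cells were counted manually. Mean ± SD of three independent experiments.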

HeLa [12] = assay: Antimigratory activity in human HeLa cells assessed as inhibition of cell migration at 1 uM after 24 hrs in presence of 4 Gy irradiation by wound healing assay (reference value: 35%); assay type: functional; conditions: light or radiation study, read-out: INH; outline: as §1
[13] = Drug localization in lysosome of human HeLa cells at 20 uM after 4 hrs by LysoTracker/DAPI staining based fluorescence microscopic analysis; assay type: ADME, subcellular
Outline: (§2)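 HeLa cells pretreated with 20 μM compound; LysoTracker added 2 h and DAPI 30 min before each time point; compound green fluorescence (emission about 510 nm) overlaid with lysosome (red) and nucleus under fluorescence microscope.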

[14] = Drug localization in cytoplasm of human HeLa cells at 20 uM after 8 hrs by LysoTracker/DAPI staining based fluorescence microscopic analysis; assay type: ADME, subcellular; outline: as §2
[15] = Toxicity in BALB/c mouse xenografted with human HeLa cells assessed as heart damage at 4 mg/kg, iv administered for every 3 days for 21 days and measured after 24 hrs post last dose by H and E staining based light microscopic analysis; assay type: organism-based; conditions: in vivo
Outline: (§3)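 HeLa-tumor-bearing nude mice dosed at 4 mg/kg iv every 3 days for 21 days, alone or with X-rays; euthanized 24 h after last injection; heart, liver, lungs, kidneys and spleen sectioned and stained with H&E.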

[16] = Toxicity in BALB/c mouse xenografted with human HeLa cells assessed as heart damage at 4 mg/kg, iv administered for every 3 days for 21 days and measured after 24 hrs post last dose in presence of 4 Gy X-ray irradiation by H and E staining based light microscopic analysis; assay type: organism-based; conditions: in vivo; outline: as §3
[17] = Toxicity in BALB/c mouse xenografted with human HeLa cells assessed as liver damage at 4 mg/kg, iv administered for every 3 days for 21 days and measured after 24 hrs post last dose in presence of 4 Gy X-ray irradiation by H and E staining based light microscopic analysis; assay type: organism-based; conditions: in vivo; outline: as §3
[18] = Toxicity in BALB/c mouse xenografted with human HeLa cells assessed as spleen damage at 4 mg/kg, iv administered for every 3 days for 21 days and measured after 24 hrs post last dose in presence of 4 Gy X-ray irradiation by H and E staining based light microscopic analysis; assay type: organism-based; conditions: in vivo; outline: as §3
[19] = Toxicity in BALB/c mouse xenografted with human HeLa cells assessed as body weight loss at 4 mg/kg, iv administered for every 3 days and measured after 21 days in presence of 4 Gy X-ray irradiation; assay type: organism-based; conditions: in vivo, 504 h
Outline: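 HeLa-tumor-bearing nude mice given compound at 4 mg/kg by tail-vein injection every 3 days, alone or with X-rays; body weight recorded across 21 days.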

[20] = Toxicity in BALB/c mouse xenografted with human HeLa cells assessed as liver damage by measuring effect on AST level at 4 mg/kg, iv administered every 3 days for 21 days; assay type: organism-based; conditions: in vivo
Outline: (§4)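 HeLa xenograft nude mice dosed at 4 mg/kg iv every 3 days over 21 days, alone or with X-rays; blood collected 24 h after last injection for serum biochemistry: ALT, AST (liver), BUN and uric acid (kidney).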

[21] = Toxicity in BALB/c mouse xenografted with human HeLa cells assessed as kidney damage by measuring effect on BUN level at 4 mg/kg, iv administered every 3 days for 21 days; assay type: organism-based; conditions: in vivo; outline: as §4
[22] = Toxicity in BALB/c mouse xenografted with human HeLa cells assessed as liver damage by measuring effect on ALT level at 4 mg/kg, iv administered every 3 days for 21 days in presence of 4 Gy X-ray irradiation; assay type: organism-based; conditions: in vivo; outline: as §4

Nc1nc(N)c2nc3c(nc2n1)-c1cccc2cccc-3c12
IC50 [1]: 3.1 µM
inhibition [2]: 76%
Activity (HeLa [3]): 29.2%
Activity (HeLa [4]): 47.7%
Activity (HeLa [5]): 16.1%
Activity (HeLa [6]): 36.2%
Activity (HeLa [7]): 6.8%
Activity (HeLa [8]): Active
Activity (HeLa [9]): 205%
inhibition (HeLa [10]): Active
inhibition at 1 µM (HeLa [11]): 46%
inhibition at 1 µM (HeLa [12]): 81%
Drug uptake [13]: Active
Drug uptake [14]: Active
Activity [15]: Non-Toxic
Activity [16]: Non-Toxic
Activity [17]: Non-Toxic
Activity [18]: Non-Toxic
Activity [19]: Non-Toxic
Activity [20]: Non-Toxic
Activity [21]: Non-Toxic
Activity [22]: Non-Toxic

Reference: ChEMBL document CHEMBL4622964, “Designing Dihydrofolate Reductase Inhibitors as X-ray Radiosensitizers to Reverse Radioresistance of Cervical Cancer” (ACS Med Chem Lett, 2020)
